Data reported in ChEMBL document CHEMBL3244051, “15,15-Ketals of natural prostaglandins and prostaglandin analogues. Synthesis and biological activities” (1978).
The source made the active and inactive calls. The rule behind the calls is not given here.

Assays:
Rattus norvegicus [1] = experiment: Abortifacient activity in sc dosed early pregnant Wistar rat assessed as decrease in serum progesterone level administered in benzyl benzoate and castor oil on day 4 to day 7 of gestation measured on day 3, 5, 7 and 9 of gestation by RIA relative to PGF2alpha; assay type: functional
Outline: (§1)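 Female Wistar rats mated at proestrus; sperm in vaginal smear next day defines day 1 of gestation. Dosed sc in 0.2 mL oil (benzyl benzoate:castor oil 1:3) on days 4–7; 4 rats/group. Orbital plexus blood taken days 3, 5, 7, 9 for serum progesterone by RIA; rats killed day 9, uteri inspected for abortion.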

[2] = […] activity in rat uterus assessed as uterine contraction relative to PGF2alpha; assay type: functional
Outline: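 Isolated rat uterine horns held in salt solution matching extracellular fluid; contractions recorded isotonically as length change. One horn of each animal received test agent, the other the reference, in separate organ baths; n = 4 paired comparisons. Contraction height (mm) analysed by analysis of variance.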

Ileum = experiment: Contraction of guinea pig ileum relative to PGF2alpha; assay type: functional, Cavia porcellus
Rattus norvegicus [3] = experiment: Abortifacient activity in sc dosed early pregnant Wistar rat assessed as decrease in serum progesterone level measured per animal administered in benzyl benzoate and castor oil on day 4 to day 7 of gestation measured on day 3, 5, 7 and 9 of gestation by RIA; assay type: functional; outline: as §1

SMILES	fold change (FC) (Rattus norvegicus [1])	fold change (FC) [2]	fold change (FC) (Ileum)	Activity (Rattus norvegicus [1])	Activity (Rattus norvegicus [3]) [mg/day]
CCCCCC1(/C=C/[C@@H]2[C@@H](C/C=C\CCCC(=O)OC)[C@@H](O)C[C@H]2O)OCC(C)(C)CO1	<0.3	<0.1	–	–	–
COC(=O)CCC/C=C\C[C@@H]1[C@@H](/C=C/C2(c3ccc(Cl)cc3)OCCO2)[C@H](O)C[C@@H]1O	10	10	–	–	–
COC(=O)CCC/C=C\C[C@@H]1[C@@H](/C=C/C2(CCc3ccccc3)OCCO2)[C@H](O)C[C@@H]1O	30	>10	–	–	–
CCCCCC1(CC[C@@H]2[C@@H](C/C=C\CCCC(=O)OC)[C@@H](O)C[C@H]2O)OCCO1	<0.3	1	–	–	–
CCCCCC(/C=C/[C@@H]1[C@@H](C/C=C\CCCC(=O)OC)[C@@H](O)C[C@H]1O)(OC)OC	<0.1	0.1	<0.1	–	–
O=C(O)CCC/C=C\C[C@@H]1[C@@H](/C=C/C2(COc3ccccc3)OCCO2)[C@H](O)C[C@@H]1O	–	–	–	Active	–
CCCCCC1(/C=C/[C@@H]2[C@@H](C/C=C\CCCC(=O)O)[C@@H](O)C[C@H]2O)OCCO1	1	5	–	–	–
O=C(O)CCC/C=C\C[C@@H]1[C@@H](/C=C/C2(COc3ccccc3)OCCO2)[C@H](O)C[C@@H]1O [ETIPROSTON]	10	10	0.1	–	–
COC(=O)CCC/C=C\C[C@@H]1[C@@H](/C=C/C2(COc3ccc(F)cc3)OCCO2)[C@H](O)C[C@@H]1O	10	10	–	–	–
CCCCOC(=O)CCC/C=C\C[C@@H]1[C@@H](/C=C/C2(COc3ccccc3)OCCO2)[C@H](O)C[C@@H]1O	30	10	–	–	–
NC(CO)(CO)CO.O=C(O)CCC/C=C\C[C@@H]1[C@@H](/C=C/C2(COc3ccccc3)OCCO2)[C@H](O)C[C@@H]1O	–	>10	–	–	–
CCCCCC1(/C=C/[C@@H]2[C@@H](C/C=C\CCCC(=O)OC)[C@@H](O)C[C@H]2O)OCCO1	1	5	0.1	–	–
CCCCCC1(/C=C/[C@@H]2[C@@H](C/C=C\CCCC(=O)OC)[C@@H](O)C[C@H]2O)OCCCO1	<0.3	<0.1	–	–	–
COC(=O)CCC/C=C\C[C@@H]1[C@@H](CCC2(COc3ccccc3)OCCO2)[C@H](O)C[C@@H]1O	10	>10	–	–	–
COC(=O)CCC/C=C\C[C@@H]1[C@@H](/C=C/C2(COc3ccccc3)OCCO2)[C@H](O)C[C@@H]1O	100	>10	<0.1	–	–
CCCCC[C@H](O)/C=C/[C@@H]1[C@@H](C/C=C\CCCC(=O)O)[C@@H](O)C[C@H]1O [DINOPROST]	–	–	–	–	0.3
COC(=O)CCC/C=C\C[C@@H]1[C@@H](/C=C/C2(COc3cccc(C(F)(F)F)c3)OCCO2)[C@H](O)C[C@@H]1O	10	>10	<0.1	–	–
